Data on 18 compounds can be found in ChEMBL document CHEMBL1157749, “Novel N2-substituted pyrazolo[3,4-d]pyrimidine adenosine A3 receptor antagonists: inhibition of A3-mediated human glioblastoma cell proliferation” (J Med Chem, 2010).

One assay has as its target T1, Adenosine receptor A1 (Homo sapiens, UniProt P30542).
T1 sequence (P30542 whole entry): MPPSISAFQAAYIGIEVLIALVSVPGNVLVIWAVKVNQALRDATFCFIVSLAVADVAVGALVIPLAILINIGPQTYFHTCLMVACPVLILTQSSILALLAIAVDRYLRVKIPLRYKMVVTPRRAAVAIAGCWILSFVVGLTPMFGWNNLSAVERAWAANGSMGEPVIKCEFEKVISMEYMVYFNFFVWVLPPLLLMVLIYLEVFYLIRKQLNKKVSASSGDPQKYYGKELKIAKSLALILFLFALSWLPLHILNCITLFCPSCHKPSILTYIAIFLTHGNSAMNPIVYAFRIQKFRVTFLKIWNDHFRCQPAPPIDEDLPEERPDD
Briefly: Displacement of [3H]DPCPX from human adenosine A1 receptor expressed in CHO cells. The class given is cell-based. For orientation: Displacement assays read how much labelled ligand stays bound in the presence of the test substance.

Another assay has as its target Adenosine receptor A2a (Homo sapiens, UniProt P29274). The assay can be described thus: biochemical. The class given is cell-based, CHO.
Another assay addresses T2, Adenosine receptor A3 (Homo sapiens, UniProt P0DMS8).
T2 sequence (P0DMS8 whole entry): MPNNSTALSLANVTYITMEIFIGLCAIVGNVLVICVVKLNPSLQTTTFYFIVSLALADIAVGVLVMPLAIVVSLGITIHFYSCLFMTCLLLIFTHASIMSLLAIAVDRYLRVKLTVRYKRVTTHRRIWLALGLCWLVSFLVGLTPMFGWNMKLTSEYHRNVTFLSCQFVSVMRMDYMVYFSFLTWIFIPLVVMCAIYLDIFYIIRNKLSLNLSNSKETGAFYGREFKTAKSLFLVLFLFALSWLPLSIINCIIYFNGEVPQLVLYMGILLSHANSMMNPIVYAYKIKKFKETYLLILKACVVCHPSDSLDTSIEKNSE
The assay can be described thus: biochemical. Format: cell-based, CHO.

Assay [1] concerns the target T3, Adenosine deaminase (Bos taurus) (UniProt P56658).
T3 sequence (whole entry): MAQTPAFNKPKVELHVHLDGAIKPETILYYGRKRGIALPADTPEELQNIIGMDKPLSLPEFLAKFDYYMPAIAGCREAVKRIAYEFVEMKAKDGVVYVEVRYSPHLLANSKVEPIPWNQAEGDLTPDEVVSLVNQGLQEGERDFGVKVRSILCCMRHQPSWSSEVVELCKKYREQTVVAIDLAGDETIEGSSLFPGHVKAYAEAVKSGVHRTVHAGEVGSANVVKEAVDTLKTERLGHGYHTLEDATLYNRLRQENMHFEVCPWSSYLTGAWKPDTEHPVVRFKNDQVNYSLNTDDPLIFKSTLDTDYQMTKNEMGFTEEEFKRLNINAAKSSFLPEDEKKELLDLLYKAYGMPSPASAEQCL
The assay can be described thus: Inhibition of bovine spleen adenosine deaminase at 10 uM after 2 mins by spectrophotometry. In outline:
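Bovine spleen ADA at 0.3 nM with 50 μM adenosine in 50 mM potassium phosphate, pH 7.2, at 30 °C. Inhibitor is tested at 10 μM with final DMSO ≤4%. Deamination is followed as the change in A262 over 2 min, against a substrate-free blank.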

Active and inactive are the calls of the source. No cut-off for these calls is given here.

Chain of Adenosine receptor A2a (P29274 whole entry): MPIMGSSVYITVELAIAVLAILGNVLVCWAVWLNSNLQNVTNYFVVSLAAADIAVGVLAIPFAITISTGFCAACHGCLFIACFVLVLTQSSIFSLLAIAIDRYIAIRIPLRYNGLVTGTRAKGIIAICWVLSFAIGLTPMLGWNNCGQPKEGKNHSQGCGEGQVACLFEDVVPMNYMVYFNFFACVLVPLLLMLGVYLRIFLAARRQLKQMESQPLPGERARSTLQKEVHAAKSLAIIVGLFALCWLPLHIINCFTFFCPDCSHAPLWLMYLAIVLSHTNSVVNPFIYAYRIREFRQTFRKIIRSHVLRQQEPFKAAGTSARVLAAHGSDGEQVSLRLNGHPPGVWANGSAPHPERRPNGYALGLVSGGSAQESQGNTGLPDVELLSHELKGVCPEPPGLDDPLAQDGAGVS

One may read the Ki as a dissociation constant, usually derived from enzyme kinetics or from competition with a known ligand. A lower Ki goes with a stronger hold on the target. As to `COc1ccc(NC(=O)Nc2nc(-c3ccccc3)nc3nn(C)cc23)cc1`, the values for the inhibitory constant (Ki) at Adenosine receptor A1, at Adenosine receptor A2a and on Adenosine receptor A3 were above 10000 nM, above 10000 nM and 358 nM, respectively. Moreover, the inhibition result in assay [1] was “inactive”.

On to `Cn1cc2c(NC(=O)Nc3ccccc3)nc(-c3ccccc3)nc2n1`, for which the inhibitory constant (Ki) on Adenosine receptor A1 is above 10000 nM; at Adenosine receptor A2a, above 10000 nM; at Adenosine receptor A3 it was 20.9 nM. Besides, the inhibition result in assay [1] is “inactive”.

On to `O=C(Nc1ncnc2nn(Cc3ccccc3)cc12)c1cccc(Cl)c1`, for which the Ki on Adenosine receptor A1 was above 10000 nM; at Adenosine receptor A2a it was 4900 nM; on Adenosine receptor A3, above 1000 nM.

On to `O=C(Nc1nc(-c2ccccc2)nc2nn(CCc3ccccc3)cc12)c1ccccc1`, for which the Ki amounted to 27 nM at Adenosine receptor A1, 227 nM at Adenosine receptor A2a and 43.7 nM at Adenosine receptor A3.

For `O=C(Nc1ccccc1)Nc1nc(-c2ccccc2)nc2nn(CCc3ccccc3)cc12`, the inhibitory constant (Ki) at Adenosine receptor A1 is 1700 nM; on Adenosine receptor A2a, 96 nM; on Adenosine receptor A3 it was 36.3 nM.

`COc1ccc(C(=O)Nc2nc(-c3ccccc3)nc3nn(Cc4ccccc4)cc23)cc1`: the Ki was above 10000 nM on Adenosine receptor A1, above 10000 nM at Adenosine receptor A2a and 22.1 nM on Adenosine receptor A3.

As for `Cn1cc2c(N)nc(-c3ccccc3)nc2n1`, the inhibitory constant (Ki) at Adenosine receptor A1 was 585 nM; at Adenosine receptor A2a, above 10000 nM; at Adenosine receptor A3, 922 nM. Moreover, the inhibition entry in assay [1] is “inactive”.

As for `O=C(Nc1cccc(Cl)c1)Nc1nc(-c2ccccc2)nc2nn(CCc3ccccc3)cc12`, the figures for the Ki on Adenosine receptor A1, at Adenosine receptor A2a and at Adenosine receptor A3 were above 10000 nM, above 10000 nM and above 1000 nM, respectively.

Turning to `COc1ccc(C(=O)Nc2ncnc3nn(Cc4ccccc4)cc23)cc1`, the inhibition constant Ki on Adenosine receptor A1 is above 10000 nM; at Adenosine receptor A2a it was above 10000 nM; on Adenosine receptor A3, above 1000 nM.

With `Cn1cc2c(NC(=O)c3cccc(Cl)c3)nc(-c3ccccc3)nc2n1`, the Ki on Adenosine receptor A1 worked out at 1080 nM; on Adenosine receptor A2a, 886 nM; on Adenosine receptor A3, 5.9 nM. The inhibition entry in assay [1] was “inactive”.

In the case of `O=C(Nc1ncnc2nn(Cc3ccccc3)cc12)c1ccccc1`, the Ki on Adenosine receptor A1 is above 10000 nM; at Adenosine receptor A2a, above 10000 nM; on Adenosine receptor A3, above 1000 nM.

With `Cn1cc2c(NC(=O)Nc3cccc(Cl)c3)nc(-c3ccccc3)nc2n1`, the Ki at Adenosine receptor A1 is 922 nM; on Adenosine receptor A2a it was above 10000 nM; at Adenosine receptor A3, 29.1 nM. Moreover, the inhibition entry in assay [1] was “inactive”.

Consider `COc1ccc(NC(=O)Nc2nc(-c3ccccc3)nc3nn(CCc4ccccc4)cc23)cc1`, for which the Ki at Adenosine receptor A1 was above 10000 nM; on Adenosine receptor A2a it was above 10000 nM; at Adenosine receptor A3, above 1000 nM.

Turning to `O=C(Nc1nc(-c2ccccc2)nc2nn(CCc3ccccc3)cc12)c1cccc(Cl)c1`, the Ki is 1050 nM on Adenosine receptor A1, 314 nM at Adenosine receptor A2a and 22.3 nM at Adenosine receptor A3.

Take `Nc1nc(-c2ccccc2)nc2nn(Cc3ccccc3)cc12`: the inhibition constant Ki turned out to be 312 nM at Adenosine receptor A1, 121 nM at Adenosine receptor A2a and 93 nM on Adenosine receptor A3. Also, the inhibition result in assay [1] was “inactive”.

Take `COc1ccc(C(=O)Nc2nc(-c3ccccc3)nc3nn(CCc4ccccc4)cc23)cc1`: the Ki was found to be 2400 nM at Adenosine receptor A1, 1140 nM on Adenosine receptor A2a and 45.2 nM on Adenosine receptor A3.

For the compound `Nc1nc(-c2ccccc2)nc2nn(CCc3ccccc3)cc12`, the Ki on Adenosine receptor A1 amounted to 2500 nM; on Adenosine receptor A2a, 1000 nM; at Adenosine receptor A3, 503 nM. The inhibition result in assay [1] was “inactive”.

For the compound `O=C(Nc1cccc(Cl)c1)Nc1nc(-c2ccccc2)nc2nn(Cc3ccccc3)cc12`, the inhibitory constant (Ki) at Adenosine receptor A1 is above 10000 nM; on Adenosine receptor A2a it was above 10000 nM; on Adenosine receptor A3 it was 121 nM.
